High-throughput results from PubChem.
A selection: hits, their analogues and other compounds. The true share with any hit is near 4.9%.
NF-kB expr up – compounds increasing NF-kB expression in human neuronal cells. NF-kB reporter expression; stronger effect = higher value. fold change at 12.5 µM. 190,000 tested, 1.6% active. AID 1239; in the data active means fold change above about 3.3
STAT1 act – activators of IFN-gamma induced STAT1 signaling. AID 932. NIH 3T3 STAT1-luciferase reporter, luminescence; 100% = IFN-gamma alone, no compound. activation (% of control), % at 5.5 µM. 200,000 tested, 2.6% active;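 active means activation above the screen-wide mean activation plus 3 SD, cut at about 130% in these data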;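 further: raw ratio to IFN-gamma control signal so 100% means no change and 0% no light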
STAT1 blocker – inhibitors of IFN-gamma induced STAT1 signaling; NIH 3T3 STAT1-luciferase reporter, luminescence; inhibition, % at 5.5 µM; 200,000 tested, 0.35% active;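 active means inhibition above a set limit, the mean inhibition across all tested compounds plus 3 SD, cut at about 34% in these data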;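 further: 0% = IFN-gamma with DMSO and 100% = IFN-gamma with 300 µM nifuroxazide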
APP 5'UTR act – activates APP 5'UTR luciferase reporter; SH-SY5Y APP 5'UTR luciferase reporter, luminescence; zero percent = DMSO vehicle wells; activation, % at 2 µM; 190,000 tested, 1% active;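 active means activation above a set limit, based on mean plus 3 SD of controls, cut at about 140% in these data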
STAT3 inh – STAT3 signaling inhibition. U3A cells, IL-6 STAT3-luciferase reporter, luminescence; host cell line lacks STAT1. inhibition, % at 5.5 µM. 190,000 tested, 0.89% active. AID 862;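 active means inhibition above the mean inhibition across all screened compounds plus 3 SD, cut at about 44% in these data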;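 further: 0% = DMSO only wells and 100% = 100 µM nifuroxazide control wells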
STAT3 activator – activators of IL-6 induced STAT3 signaling; activation (% of control), % at 5.6 µM; U3A cells, IL-6 STAT3-luciferase reporter, luminescence; 100% = signal with IL-6 EC80 alone; 190,000 tested, 0.91% active;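 active means activation above the screen-wide mean of compound activation plus 3 SD, cut at about 130% in these data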;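 further: 0% = background luminescence of wells with medium and substrate only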
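Material: STAT1-lacking human U3A cells, STAT3 luciferase reporter | Benchmarks: IL-6-only wells as 100% reference | Probe or stimulus: IL-6 (33 ng/mL) | Timing: Compound 1 h, then IL-6 6 h at 37 °C | Detection: Luminescence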
STAT1 activ conf – STAT1 activation, confirmation assay. 1,200 tested, 97% active. NIH 3T3 STAT1-luciferase reporter, IFN-gamma potentiation, luminescence; 100% = IFN-gamma EC80 alone, no compound. shares compounds with STAT1 act. AID 1262. activation (% of control), % at 5.7 µM;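 active means activation above a set limit carried over from the earlier primary STAT1 screen, cut at about 140% in these data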;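 further: simple ratio to median IFN-gamma plus DMSO wells so 0% means no light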
NFkB act STAT1ct – activates NF-kappaB, counter-screen to STAT1 activators. shares compounds with STAT1 act. HEK293T NF-kB luciferase reporter, TNF-alpha stimulated, luminescence; 100% = TNF-alpha with vehicle only. activation (% of control), % at 5.7 µM. 1,200 tested, 43% active;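 active means activation above the mean of solvent-only control wells plus 3 SD, set per campaign, cut at about 130% in these data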;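 further: TNF-alpha given at a submaximal dose yielding about 80% of full reporter signal; values are well signal over median control so 100% means no change and 0% no light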
STAT3 act 2 – activates human STAT3, counter-screen to STAT1 activators | shares compounds with STAT1 act | U3A cells STAT3-luciferase reporter, IL-6, luminescence; cells lack STAT1; 100 = IL-6 alone, no compound effect | activation (% of control), % at 5.7 µM | 1,200 tested, 46% active | AID 1316;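 active means activation above the solvent-only control well mean plus 3 SD, set per plate batch, cut at about 110% in these data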;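 further: 0% = no luminescence and 100% = median IL-6 plus DMSO wells; higher means more STAT3 reporter activation so hits are non-selective activators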
An asterisk follows results filed as active; . = no result given.

SMILES | NF-kB expr up | STAT1 act | STAT1 blocker | APP 5'UTR act | STAT3 inh | STAT3 activator | STAT1 activ conf | NFkB act STAT1ct | STAT3 act 2
O=[N+]([O-])c1cccc(-c2nnc(-c3ccccc3)o2)c1 | 3 | 153* | -60 | 115 | 6 | 99 | 161* | 121 | 100
CCCCNC(=O)C1CCN(c2nc(OC)nc(OC)n2)CC1 | 1 | 87 | 15 | -6 | 13 | 90 | . | . | .
COc1ccccc1C(=O)COC(=O)c1ccc(N(C)C)cc1 | 1 | 174* | -80 | 142* | -7 | 108 | 175* | 134* | 132*
COc1ccc(-n2c(C)cc(-c3cn4cccc(C)c4n3)c2C)cc1 | 0.98 | 100 | -2 | 17 | 7 | 103 | . | . | .
CCn1c(O)c(/C=C2\C=Nc3ccccc32)sc1=O | 3.1 | 178* | -88 | 154* | -27 | 126 | 175* | 140* | 126*
Cc1ccc(C(=O)c2cc3ccccc3o2)cc1 | 3.9* | 157* | -62 | 148* | 23 | 83 | 195* | 139* | 103
COc1ccc(-n2c(-c3ccc(Br)cc3)nc(=S)c3c2CCCC3)cc1 | 0.89 | 106 | -7 | -8 | -4 | 103 | . | . | .
Cc1ccc(Nc2n[nH]c(C)c2[N+](=O)[O-])cc1C | 7.7* | 191* | -100 | 210* | -12 | 110 | 239* | 147* | 117*
CSc1ccc(/C=N/NC(=O)c2sccc2C)cc1 | 4.1* | 192* | -104 | 219* | 22 | 84 | 249* | 122 | 101
CNC(=O)c1sc2nc(-c3ccc(OC)cc3)cn2c1C | 4.8* | 164* | -71 | 146* | -3 | 106 | 188* | 135* | 105
CN(C)c1ccc(N=C/C=C2/N(C)c3ccccc3C2(C)C)cc1 | 0.6 | 173* | -80 | 164* | 24 | 82 | 121 | 117 | 110
CCc1cc(CNC(=O)CCc2nnc(CCCc3ccccc3)o2)on1 | 3.4* | 158* | -65 | 70 | -10 | 111 | 168* | 125 | 115*
O=[N+]([O-])c1ccc(N2CCN(CCO)CC2)cc1Sc1nc2ccccc2[nH]1 | 1.4 | 95 | 6 | 2 | 3 | 103 | . | . | .
COc1ccc2[nH]c3ccccc3c2c1 | 1.2 | 107 | -7 | 20 | 18 | 88 | . | . | .
c1ccc(CNc2ccc3ccccc3n2)nc1 | 4.7* | 153* | -56 | 162* | 28 | 81 | 200* | 107 | 92
Cc1n(CC(O)COC2CCCCC2)c2ccccc2[n+]1C (stereo not drawn) | 1.1 | 109 | -5 | . | 3 | 100 | . | . | .
Cc1ccc(NC(=O)/C=C\C(=O)NCC(=O)O)cc1 | 1.2 | 105 | -7 | -9 | 10 | 101 | . | . | .
COc1cccc(-c2cc(=O)c3cc(NC(C)=O)ccc3[nH]2)c1 | 1 | 101 | -1 | 1 | 4 | 94 | . | . | .
O=C(CSc1nnc2c(Cl)cc(C(F)(F)F)cn12)N(Cc1ccccc1)Cc1ccccc1 | 0.95 | 94 | 6 | 26 | -6 | 109 | . | . | .
Cc1cccc(N(C(=O)Nc2ccc(Cl)cc2)C2=NCC(C)S2)n1 (stereo not drawn) | . | 104 | -4 | 8 | 8 | 99 | . | . | .
CCOC(=O)/C(C#N)=C\C=C1C=CN(C)C=C1 | 3.1 | 154* | -59 | 74 | -2 | 105 | 162* | 123 | 115*
Cc1cc(C)n2nc(C(=O)NCc3ccccc3)cc2n1 | 1.3 | 98 | 2 | 6 | 2 | 102 | . | . | .
O=C(CCc1nnc(CCCc2ccccc2)o1)N1CCCCCC1 | 2.3 | 153* | -61 | 76 | -2 | 105 | 142* | 122 | 107
CC1CCN(CC(=O)Nc2cccc(C(=O)Nc3cccc(C(F)(F)F)c3)c2)CC1 | 1.3 | 95 | 6 | 11 | -4 | 101 | . | . | .
S=C(NCc1ccc(Cl)cc1Cl)NC1CCCCC1 | 0.89 | 105 | -5 | 3 | 1 | 98 | . | . | .
SMILES | NF-kB expr up | STAT1 act | STAT1 blocker | APP 5'UTR act | STAT3 inh | STAT3 activator | STAT1 activ conf | NFkB act STAT1ct | STAT3 act 2
CC1C(C#N)=C(N)OC2=C1C(=O)CC(c1ccccc1)C2 (stereo not drawn) | . | 99 | -1 | -6 | 25 | 82 | . | . | .
CCCCCCOc1ccc(/C(N)=N/O)cc1 | 6.8* | 161* | -67 | 78 | -12 | 113 | 157* | 129 | 121*
Cc1nc(N)sc1C(=O)N/N=C/c1ccccc1[N+](=O)[O-] | 1.5 | 156* | -61 | 76 | 6 | 101 | 155* | 123 | 118*
Cc1ccc(C(=O)COC(=O)c2cc(=O)[nH]c3ccccc23)cc1C | 2.6 | 163* | -70 | -21 | 4 | 99 | 203* | 136* | 121*
COCCNc1nc(-c2cc3ccccc3o2)cs1 | 8.1* | 194* | -103 | 180* | 6 | 94 | 230* | 125 | 105
COc1ccc(-c2nn(-c3ccccc3)cc2CO)cc1 | 1.4 | 101 | -1 | 16 | 7 | 99 | . | . | .
COc1ccc(N2CC(NC(=O)N3CCc4ccccc43)CC2=O)cc1OC (stereo not drawn) | 1 | 94 | 6 | -12 | -8 | 114 | . | . | .
COC(=O)c1c(C)[nH]c(C(=O)OCc2ccc(F)cc2)c1C | 2.7 | 152* | -57 | 68 | 13 | 93 | 163* | 125 | 103
COc1ccc(-c2cc(-c3ccc(OC)cc3)[nH]n2)cc1 | 1.4 | 151* | -56 | 53 | 15 | 89 | 162* | 123 | 94
Nc1nnnn1/N=C/c1cccc(O)c1 | 1.1 | 104 | -5 | -3 | -22 | 130 | . | . | .
COCCn1cnnc1SCC(=O)Nc1ccc(Br)cc1F | 1.4 | 105 | -6 | 13 | 9 | 99 | . | . | .
COc1ccccc1-c1ccc(SCc2ccccc2)nn1 | 1.9 | 119 | -20 | 35 | 12 | 94 | . | . | .
Cc1ccccc1C(=O)NC1CCN(C(=O)N(c2ccccc2)c2ccccc2)CC1 | 0.92 | 94 | 7 | 5 | 5 | 99 | . | . | .
Cc1ccc(S(=O)(=O)c2c(C)nn(-c3ccccc3)c2OC(=O)c2ccc(Br)o2)cc1 | 1.3 | 91 | 10 | 2 | 22 | 83 | . | . | .
